In ChEMBL document CHEMBL1158519, “Syntheses and antibacterial activity studies of new oxazolidinones from nitroso Diels-Alder chemistry” (2010):

Key:
Assay type in all cases: functional
Conditions in all cases: read-out: DIZ
[1] = system: Micrococcus luteus; assay: Antimicrobial activity against Micrococcus luteus ATCC 10240 at 2 mM after overnight incubation by agar diffusion method
Outline: (§1)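 Agar diffusion: 9 mm wells cut in Standard I Nutrient Agar or Mueller Hinton II agar, each loaded with 50 µl of a 2.0 mM compound solution in 1:9 DMSO:MeOH. Ciprofloxacin was run as control at 5 µg/mL in H2O. Plates were incubated at 37 °C for 24 h, and the inhibition zone diameter was read in mm. Zones were flagged as partially clear, unclear with colonies, or faint.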

[2] = system: Escherichia coli; assay: Antimicrobial activity against Escherichia coli ATCC 25922 at 2 mM after overnight incubation by agar diffusion method; outline: as §1
[3] = system: Pseudomonas aeruginosa; assay: Antimicrobial activity against Pseudomonas aeruginosa K799/61 mutant at 2 mM after overnight incubation by agar diffusion method
Outline: (§2)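 Agar well diffusion: 50 µl of a 2.0 mM solution in 1:9 DMSO:MeOH placed in 9 mm wells cut in nutrient agar or Mueller Hinton II agar; plates incubated 37 °C for 24 h, then inhibition zone diameter measured in mm. Zones scored as clear, partially clear, unclear (many colonies inside) or faint. Ciprofloxacin positive control at 5 µg/mL in water.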

[4] = system: Enterococcus faecalis; assay: Antimicrobial activity against Enterococcus faecalis ATCC 49532 at 2 mM after overnight incubation by agar diffusion method; outline: as §1
[5] = system: Bacillus subtilis; assay: Antimicrobial activity against Bacillus subtilis ATCC 6633 at 2 mM after overnight incubation by agar diffusion method; outline: as §1
[6] = system: Staphylococcus aureus; assay: Antimicrobial activity against wild type Staphylococcus aureus SG 511 at 2 mM after overnight incubation by agar diffusion method; outline: as §1
[7] = system: Mycolicibacterium vaccae; assay: Antimicrobial activity against Mycobacterium vaccae IMET 10670 at 2 mM after overnight incubation by agar diffusion method; outline: as §1
[8] = system: Pseudomonas aeruginosa; assay: Antimicrobial activity against wild type Pseudomonas aeruginosa K799 at 2 mM after overnight incubation by agar diffusion method; outline: as §1
[9] = system: Escherichia coli; assay: Antimicrobial activity against Escherichia coli X580 at 2 mM after overnight incubation by agar diffusion method
[10] = system: Staphylococcus aureus; assay: Antimicrobial activity against methicillin-resistant Staphylococcus aureus 143/93 at 2 mM after overnight incubation by agar diffusion method; outline: as §2
[11] = system: Enterococcus faecalis; assay: Antimicrobial activity against vancomycin-resistant Enterococcus faecalis 1528 at 2 mM after overnight incubation by agar diffusion method; outline: as §2

Structure (SMILES) | zone of inhibition at 2000 µM [1] [mm] | zone of inhibition at 2000 µM [2] [mm] | zone of inhibition at 2000 µM [3] [mm] | zone of inhibition at 2000 µM [4] [mm] | zone of inhibition at 2000 µM [5] [mm] | zone of inhibition at 2000 µM [6] [mm] | zone of inhibition at 2000 µM [7] [mm] | zone of inhibition at 2000 µM [8] [mm] | zone of inhibition at 2000 µM [9] [mm] | zone of inhibition at 2000 µM [10] [mm] | zone of inhibition at 2000 µM [11] [mm]
O=C1O[C@@H](COC(=O)N2OC3C=CC2C3)CN1c1ccc(N2CC[S+]([O-])CC2)c(F)c1 (some centres not stated) | 22 | 0 | 11 | 19 | 21 | 18 | 35 | 0 |  |  | 
O=C(NO)OC[C@H]1CN(c2ccc(N3CCSCC3)c(F)c2)C(=O)O1 | 33 | 0 | 0 | 16 | 16 | 16 |  | 0 | 20 |  | 
O=C(NO)OC[C@H]1CN(c2ccc(N3CCOCC3)c(F)c2)C(=O)O1 | 37 | 12 | 0 | 22 | 23 | 18 |  | 0 | 0 |  | 
CC(C)(C)OC(=O)N1CCN(c2ccc(N3C[C@H](CO)OC3=O)cc2F)CC1 | 34.5 | 0 | 10 | 21 | 23 | 24 |  | 0 |  |  | 
O=C1O[C@@H](CO)CN1c1ccc(N2CCOCC2)c(F)c1 | 38 | 0 | 11 | 21 | 26 | 23 | 43 | 0 |  |  | 
O=C1O[C@@H](CO)CN1c1ccc(N2CCSCC2)c(F)c1 | 41 | 0 | 11 | 21.5 | 26 | 24 | 43 | 0 |  |  | 
O=C(N[C@H]1C=C[C@@H](O)C1)OC[C@H]1CN(c2ccc(N3CCOCC3)c(F)c2)C(=O)O1 |  |  | 0 |  | 14 | 15 | 18 |  |  | 14 | 12
O=C(N[C@H]1C=C[C@@H](O)CC1)OC[C@H]1CN(c2ccc(N3CCOCC3)c(F)c2)C(=O)O1 |  |  | 0 |  | 13 | 14 | 0 |  |  | 14 | 12
O=C(N[C@H]1C=C[C@@H](O)CC1)OC[C@H]1CN(c2ccc(N3CCSCC3)c(F)c2)C(=O)O1 | 14 | 0 | 10 | 12 | 12 | 0 | 0 | 0 |  |  | 
CC(C)(C)OC(=O)N1CCN(c2ccc(N3C[C@H](COC(=O)NO)OC3=O)cc2F)CC1 | 33 | 12 | 0 | 20 | 22 | 17 |  | 0 | 0 |  | 
O=C1O[C@@H](COC(=O)N2OC3C=CC2C3)CN1c1ccc(N2CCOCC2)c(F)c1 (some centres not stated) |  |  | 0 |  | 17 | 15 | 30 |  |  | 25 | 19
O=C1O[C@@H](COC(=O)N2OC3C=CC2CC3)CN1c1ccc(N2CC[S+]([O-])CC2)c(F)c1 (some centres not stated) | 15 | 0 | 10 | 17 | 17 | 15 | 18 | 0 |  |  | 
CC(C)(C)OC(=O)N1CCN(c2ccc(N3C[C@H](COC(=O)N[C@H]4C=C[C@@H](O)C4)OC3=O)cc2F)CC1 | 12 | 0 | 10 | 12.5 | 13 | 14 | 12 | 0 |  |  | 
O=C(N[C@H]1C=C[C@@H](O)C1)OC[C@H]1CN(c2ccc(N3CCSCC3)c(F)c2)C(=O)O1 | 15 | 0 | 10 | 12.5 | 14 | 12.5 | 18 | 0 |  |  | 
CC(=O)OC[C@H]1CN(c2ccc(N3CCOCC3)c(F)c2)C(=O)O1 | 38 | 0 | 17 | 24 | 26.5 | 26 | 43 | 0 |  |  | 
CC(C)(C)OC(=O)N1CCN(c2ccc(N3C[C@H](COC(=O)N4OC5C=CC4C5)OC3=O)cc2F)CC1 (some centres not stated) | 16 | 0 | 0 | 19 | 12 | 13 | 19 | 14 |  | 19 | 16
CC(C)(C)OC(=O)N1CCN(c2ccc(N3C[C@H](COC(=O)N4OC5C=CC4CC5)OC3=O)cc2F)CC1 (some centres not stated) |  |  | 0 |  | 18 | 16 | 13 |  |  | 14 | 12
O=C1O[C@@H](COC(=O)N2OC3C=CC2CC3)CN1c1ccc(N2CCOCC2)c(F)c1 (some centres not stated) |  |  | 0 |  | 19 | 16 | 15 |  |  | 18 | 16
CC(C)(C)OC(=O)N1CCN(c2ccc(N3C[C@H](COC(=O)N[C@H]4C=C[C@@H](O)CC4)OC3=O)cc2F)CC1 | 0 | 0 | 12 | 12 | 0 | 0 | 0 | 0 |  |  | 
O=C(O)c1cn(C2CC2)c2cc(N3CCNCC3)c(F)cc2c1=O [CIPROFLOXACIN] | 0 | 31 | 39 | 13 | 29.5 | 24 | 19 | 35 |  | 0 | 15
CC(=O)NC[C@H]1CN(c2ccc(N3CCOCC3)c(F)c2)C(=O)O1 [LINEZOLID] | 38 | 0 | 10 | 25 | 31 | 27 | 42 | 0 | 0 |  | 
